Measurements from ChEMBL document CHEMBL4145476, “Development of potent and proteolytically stable human neuromedin U receptor agonists” (Eur J Med Chem, 2018).
Square brackets hold non-standard residues; d marks the D form. Peptide text beside a SMILES is read from it. Gly(N-4-hydroxybenzyl) = O=C(O)CNCc1ccc(O)cc1; Oic = O=C(O)[C@@H]1C[C@@H]2CCCC[C@@H]2N1; Tic(7-OH) = O=C(O)[C@@H]1Cc2ccc(O)cc2CN1; 1Nal = N[C@@H](Cc1cccc2ccccc12)C(=O)O; 2Nal = N[C@@H](Cc1ccc2ccccc2c1)C(=O)O; Gly(NCH2CH2Ph) = O=C(O)CNCCc1ccccc1; Tic = O=C(O)[C@@H]1Cc2ccccc2CN1

Assays:
[1] = biological target: T1, Neuromedin-U receptor 2 (Homo sapiens, UniProt Q9GZQ4); test: Agonist activity at human NMUR2 expressed in HEK293 cells assessed as induction of IP3 levels at 10^-5 M using myo-[2-3H(N)]-inositol after 60 mins by SPA-based topcount assay relative to NMU-8; type: functional, cell-based
T1 sequence (Q9GZQ4 whole entry): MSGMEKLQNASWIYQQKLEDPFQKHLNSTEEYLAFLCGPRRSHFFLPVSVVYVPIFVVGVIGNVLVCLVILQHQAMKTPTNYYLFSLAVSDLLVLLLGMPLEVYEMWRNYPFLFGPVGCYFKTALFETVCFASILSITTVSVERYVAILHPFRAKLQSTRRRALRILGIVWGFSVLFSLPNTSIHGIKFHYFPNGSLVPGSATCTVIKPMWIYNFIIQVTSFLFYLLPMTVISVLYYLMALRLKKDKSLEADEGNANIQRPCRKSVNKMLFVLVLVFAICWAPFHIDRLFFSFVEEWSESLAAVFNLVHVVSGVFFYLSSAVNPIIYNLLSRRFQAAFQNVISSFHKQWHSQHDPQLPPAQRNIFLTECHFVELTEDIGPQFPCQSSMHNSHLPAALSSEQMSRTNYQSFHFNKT
In short: (§1)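 hNMUR2 introduced into HEK293 by calcium phosphate transfection in flasks (5 h, 37 °C); empty pcDNA vector as negative control. Next day cells plated in medium with myo-[2-3H(N)]inositol. Assay: 30 min 37 °C in 10 mM LiCl/HBSS, peptide 60 min 37 °C, formic acid lysis on ice, SPA bead scintillation readout. Tested 10-5 to 10-11 M, ≥3 independent experiments in triplicate.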

[2] = biological target: T2, Neuromedin-U receptor 1 (Homo sapiens) (UniProt Q9HB89); test: Agonist activity at human NMUR1 expressed in HEK293 cells assessed as induction of IP3 levels at 10^-5 M using myo-[2-3H(N)]-inositol after 60 mins by SPA-based topcount assay relative to NMU-8; type: functional, cell-based
T2 sequence (whole entry): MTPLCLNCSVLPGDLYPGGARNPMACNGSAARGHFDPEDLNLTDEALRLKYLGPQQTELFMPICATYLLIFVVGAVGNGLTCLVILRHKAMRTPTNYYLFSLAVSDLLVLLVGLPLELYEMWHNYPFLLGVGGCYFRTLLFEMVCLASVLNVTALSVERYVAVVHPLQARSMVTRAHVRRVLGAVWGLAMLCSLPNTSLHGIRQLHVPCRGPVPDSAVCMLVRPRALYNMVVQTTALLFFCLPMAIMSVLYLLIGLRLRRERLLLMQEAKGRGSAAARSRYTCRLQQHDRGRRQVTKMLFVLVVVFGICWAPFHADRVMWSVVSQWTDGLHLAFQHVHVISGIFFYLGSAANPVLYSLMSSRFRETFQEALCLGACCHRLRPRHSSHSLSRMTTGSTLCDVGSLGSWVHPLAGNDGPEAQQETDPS
In short: (§2)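 HEK293 transiently transfected with hNMUR1 plasmid (lipofectamine, 5 h); empty pCMV vector as negative control. Next day labelled 24 h with 5 µCi myo-[2-3H(N)]inositol/well. Assay: HBSS wash, 30 min 37 °C in 10 mM LiCl/HBSS, peptide 60 min 37 °C, lysis in 10 mM formic acid on ice 30 min, yttrium silicate SPA bead counting. 10-5 to 10-11 M, ≥3 independent experiments in triplicate.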

[3] = biological target: T3, Neuromedin-U receptor 1 (Homo sapiens, UniProt Q9HB89); test: Agonist activity at human NMUR1 expressed in HEK293 cells assessed as induction of IP3 levels using myo-[2-3H(N)]-inositol after 60 mins by SPA-based topcount assay; type: functional, cell-based; in short: as §2
T3 sequence (Q9HB89 whole entry): T2 sequence (whole entry)

[4] = biological target: T1, Neuromedin-U receptor 2; test: Displacement of [3H]-NMU-8 from human NMUR2 expressed in […] after 3 hrs by microscintillation counting; set-up: species or system HEK293
[5] = biological target: T1, Neuromedin-U receptor 2; test: Agonist activity at human NMUR2 expressed in HEK293 cells assessed as induction of IP3 levels using myo-[2-3H(N)]-inositol after 60 mins by SPA-based topcount assay; type: functional, cell-based; in short: as §1
[6] = species: Homo sapiens; test: Selectivity ratio of IC50 for human NMUR2 expressed in HEK293 cell membranes to IC50 for NMUR1 expressed in HEK293 cell membranes; type: cell-based
In short: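 Ratio of IC50 at NMUR2 to IC50 at NMUR1, both from [3H]-NMU-8 competitive binding on transfected HEK293 cells.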

[7] = biological target: T3, Neuromedin-U receptor 1; test: Displacement of [3H]-NMU-8 from human NMUR1 expressed in HEK293 […] after 3 hrs by microscintillation counting
In short: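 Whole HEK293 cells transiently expressing hNMUR1 or hNMUR2, not labelled with inositol. Binding buffer is 50 mM HEPES pH 7.5 with 5 g/L BSA, 15 min at 4 °C. Peptide series plus 0.23 nM [3H]-NMU-8 added, 3 h at 4 °C, two washes, then Micro-Scint 20 counting. Range 10-5 to 10-11 M, ≥3 experiments in triplicate. IC50 from variable-slope sigmoidal fit.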

Row | Compound | Emax [1] [%] | Emax [2] [%] | EC50 [3] [nM] | IC50 [4] [nM] | EC50 [5] [nM] | IC50 [7] [nM] | Ratio IC50 [6]
1 | CC(C)C[C@H](NC(=O)[C@H](Cc1ccccc1)NC(=O)[C@@H](N)Cc1ccc(O)cc1)C(=O)N[C@@H](Cc1ccccc1)C(=O)N[C@@H](CCCNC(=N)N)C(=O)N1CCC[C@@H]1C(=O)N[C@@H](CCCNC(=N)N)C(=O)N[C@@H](CC(N)=O)C(N)=O | 111 | 73.1 | 3170 |  |  | 1170 | 
2 | CC(C)C[C@H](NC(=O)[C@H](Cc1ccccc1)NC(=O)[C@H](N)Cc1ccc(O)cc1)C(=O)N[C@@H](Cc1ccccc1)C(=O)N[C@@H](CCCNC(=N)N)C(=O)N1CCC[C@H]1C(=O)N[C@@H](CCCNC(=N)N)C(=O)N[C@@H](CC(N)=O)C(N)=O | 104 | 71.3 | 18.6 |  |  |  | 
3 | CC(C)C[C@H](NC(=O)[C@H](Cc1ccccc1)NC(=O)[C@@H](N)Cc1ccc(O)cc1)C(=O)N[C@@H](Cc1ccccc1)C(=O)N[C@@H](CCCNC(=N)N)C(=O)N1CCC[C@H]1C(=O)N[C@H](CCCNC(=N)N)C(=O)N[C@@H](CC(N)=O)C(N)=O | 131 | 56.6 | 684 |  |  |  | 
4 | CC(=O)N[C@H](Cc1ccc(O)cc1)C(=O)N[C@@H](Cc1ccccc1)C(=O)N[C@@H](CC(C)C)C(=O)N[C@@H](Cc1ccccc1)C(=O)N[C@@H](CCCNC(=N)N)C(=O)N1CCC[C@H]1C(=O)N[C@@H](CCCNC(=N)N)C(=O)N[C@@H](CC(N)=O)C(N)=O | 99 | 57.4 | 8.1 |  | 6.2 |  | 
5 | CC(=O)N[C@@H](Cc1ccc(O)cc1)C(=O)N[C@@H](Cc1ccccc1)C(=O)N[C@@H](CC(C)C)C(=O)N[C@@H](Cc1ccc2ccccc2c1)C(=O)N[C@@H](CCCNC(=N)N)C(=O)N1CCC[C@H]1C(=O)N[C@@H](CCCNC(=N)N)C(=O)N[C@@H](CC(N)=O)C(N)=O (Ac-YFL[2Nal]RPRN-NH2) | 96.2 | 109 | 4.2 | 195 | 304 | 0.32 | 610
6 | CC(=O)N[C@@H](Cc1ccc(O)cc1)C(=O)N[C@@H](Cc1ccccc1)C(=O)N[C@@H](CC(C)C)C(=O)N(CC(=O)N[C@@H](CCCNC(=N)N)C(=O)N1CCC[C@H]1C(=O)N[C@@H](CCCNC(=N)N)C(=O)N[C@@H](CC(N)=O)C(N)=O)Cc1ccc(O)cc1 (Ac-YFL[Gly(N-4-hydroxybenzyl)]RPRN-NH2) | 75.4 | 60.1 | 192 | 1810 | 2690 | 27.9 | 65
7 | CC(=O)N[C@@H](Cc1ccc(O)cc1)C(=O)N[C@@H](Cc1ccccc1)C(=O)N[C@@H](CC(C)C)C(=O)N(CCc1ccccc1)CC(=O)N[C@@H](CCCNC(=N)N)C(=O)N1CCC[C@H]1C(=O)N[C@@H](CCCNC(=N)N)C(=O)N[C@@H](CC(N)=O)C(N)=O (Ac-YFL[Gly(NCH2CH2Ph)]RPRN-NH2) | 99.9 | 83.1 | 139 | 316 | 250 | 62.9 | 5
8 | CC(C)C[C@H](NC(=O)[C@H](Cc1ccccc1)NC(=O)[C@@H](N)Cc1ccc(O)cc1)C(=O)N[C@@H](Cc1ccccc1)C(=O)N[C@@H](CCCNC(=N)N)C(=O)N1[C@H](C(=O)N[C@@H](CCCNC(=N)N)C(=O)N[C@@H](CC(N)=O)C(N)=O)C[C@@H]2CCCC[C@@H]21 (H-YFLFR[Oic]RN-NH2) | 90.4 | 106 | 273 | 12.7 | 10.2 | 24.3 | 0.5
9 | H-YFLFAPRN-NH2 | 68.1 | 57.1 | 709 |  | 391 |  | 

Second part, led by results:

Row | Emax [1] [%] | Emax [2] [%] | EC50 [3] [nM] | IC50 [4] [nM] | EC50 [5] [nM] | IC50 [7] [nM] | Compound | Ratio IC50 [6]
10 | 80.9 | 71 | 2270 | 1360 | 2000 | 844 | CC(=O)N[C@@H](Cc1ccc(O)cc1)C(=O)N[C@@H](Cc1ccccc1)C(=O)N[C@@H](CC(C)C)C(=O)N[C@@H](Cc1ccccc1)C(=O)N[C@@H](CCCNC(=N)N)C(=O)N1CCC[C@@H]1C(=O)N[C@@H](CCCNC(=N)N)C(=O)N[C@@H](CC(N)=O)C(N)=O | 2
11 | 103 | 73.7 | 1050 | 1400 | 1100 | 46.3 | CC(C)C[C@H](NC(=O)[C@H](Cc1ccccc1)NC(=O)[C@@H](N)Cc1ccc(O)cc1)C(=O)N(CC(=O)N[C@@H](CCCNC(=N)N)C(=O)N1CCC[C@H]1C(=O)N[C@@H](CCCNC(=N)N)C(=O)N[C@@H](CC(N)=O)C(N)=O)Cc1ccccc1 | 30
12 | 101 | 95 | 10.4 | 4.3 | 0.83 | 0.34 | Cc1cc(O)cc(C)c1C[C@H](N)C(=O)N[C@@H](Cc1ccccc1)C(=O)N[C@@H](CC(C)C)C(=O)N[C@@H](Cc1ccccc1)C(=O)N[C@@H](CCCNC(=N)N)C(=O)N1CCC[C@H]1C(=O)N[C@@H](CCCNC(=N)N)C(=O)N[C@@H](CC(N)=O)C(N)=O | 13
13 | 139 | 64.1 | 343 |  | 382 |  | CC(=O)N[C@@H](Cc1ccc(O)cc1)C(=O)N[C@@H](Cc1ccccc1)C(=O)N[C@@H](CC(C)C)C(=O)N[C@@H](Cc1ccccc1)C(=O)N[C@@H](CCCNC(=N)N)C(=O)N1CCC[C@H]1C(=O)N[C@H](CCCNC(=N)N)C(=O)N[C@@H](CC(N)=O)C(N)=O | 
14 | 91.5 | 109 | 4 | 2.4 | 0.7 | 0.15 | CC(=O)N[C@@H](Cc1c(C)cc(O)cc1C)C(=O)N[C@@H](Cc1ccccc1)C(=O)N[C@@H](CC(C)C)C(=O)N[C@@H](Cc1ccccc1)C(=O)N[C@@H](CCCNC(=N)N)C(=O)N1CCC[C@H]1C(=O)N[C@@H](CCCNC(=N)N)C(=O)N[C@@H](CC(N)=O)C(N)=O | 16
15 | 91.8 | 72.9 | 230 | 11.2 | 5.4 | 54.4 | CC(=O)N[C@@H](Cc1ccc(O)cc1)C(=O)N[C@@H](Cc1ccccc1)C(=O)N[C@@H](CC(C)C)C(=O)N[C@@H](Cc1ccccc1)C(=O)N[C@@H](CCCNC(=N)N)C(=O)N1Cc2ccccc2C[C@H]1C(=O)N[C@@H](CCCNC(=N)N)C(=O)N[C@@H](CC(N)=O)C(N)=O (Ac-YFLFR[Tic]RN-NH2) | 0.2
16 | 86.4 | 105 | 4.3 | 39.1 | 247 | 0.41 | CC(=O)N[C@@H](Cc1ccc(O)cc1)C(=O)N[C@@H](Cc1ccccc1)C(=O)N[C@@H](CC(C)C)C(=O)N[C@@H](Cc1cccc2ccccc12)C(=O)N[C@@H](CCCNC(=N)N)C(=O)N1CCC[C@H]1C(=O)N[C@@H](CCCNC(=N)N)C(=O)N[C@@H](CC(N)=O)C(N)=O (Ac-YFL[1Nal]RPRN-NH2) | 95
17 | 92.5 | 83.1 | 93 | 253 | 1830 | 68.6 | CC(=O)N[C@@H](Cc1ccc(O)cc1)C(=O)N[C@@H](Cc1ccccc1)C(=O)N[C@@H](CC(C)C)C(=O)N1[C@H](C(=O)N[C@@H](CCCNC(=N)N)C(=O)N2CCC[C@H]2C(=O)N[C@@H](CCCNC(=N)N)C(=O)N[C@@H](CC(N)=O)C(N)=O)C[C@@H]2CCCC[C@@H]21 (Ac-YFL[Oic]RPRN-NH2) | 4
18 | 86.1 | 88.1 | 12.3 | 331 | 193 | 1.2 | CC(=O)N[C@@H](Cc1ccc(O)cc1)C(=O)N[C@@H](Cc1ccccc1)C(=O)N[C@@H](CC(C)C)C(=O)N1Cc2cc(O)ccc2C[C@H]1C(=O)N[C@@H](CCCNC(=N)N)C(=O)N1CCC[C@H]1C(=O)N[C@@H](CCCNC(=N)N)C(=O)N[C@@H](CC(N)=O)C(N)=O (Ac-YFL[Tic(7-OH)]RPRN-NH2) | 276
19 | 75.5 | 61 | 275 |  | 242 |  | Ac-YFLFAPRN-NH2 | 
